Experimental data from ChEMBL document CHEMBL4689842, “EUbOPEN Chemogenomics Library wave 1” (2021).

Tested on: U2OS
Assay: Multiplex assay against U2OS
Assay type: toxicity, cell-based
Details: human
In short: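 Imaging took place on a CQ1 microscope at 37°C and 5% CO2 once compound had been added to live cells stained at seeding with Hoechst33342, BioTracker Green Microtubule Cytoskeleton Dye, MitoTracker Red and Annexin V Alexa Fluor 680. CellPathfinder machine-learning gating classed cells as Hoechst high-intensity objects or normal cells, classed normal cells as having healthy, pyknosed or fragmented nuclei, and classed pyknosed cells as mitotic or apoptotic. Tubulin, mitochondrial-mass and membrane-permeability phenotypes are per cents of the healthy-nucleus cells.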

[1] = 12 h, 1 µM, compound concentration 1 uM, replicate 1
[2] = 12 h, 1 µM, compound concentration 1 uM, replicate 2
[3] = 12 h, 10 µM, compound concentration 10 uM, replicate 1
[4] = 12 h, 10 µM, compound concentration 10 uM, replicate 2
[5] = 24 h, 1 µM, compound concentration 1 uM, replicate 1
[6] = 24 h, 1 µM, compound concentration 1 uM, replicate 2
[7] = 24 h, 10 µM, compound concentration 10 uM, replicate 1
[8] = 24 h, 10 µM, compound concentration 10 uM, replicate 2
[9] = 48 h, 1 µM, compound concentration 1 uM, replicate 1
[10] = 48 h, 1 µM, compound concentration 1 uM, replicate 2
[11] = 48 h, 10 µM, compound concentration 10 uM, replicate 1
[12] = 48 h, 10 µM, compound concentration 10 uM, replicate 2

Structure (SMILES): COc1ncc(-c2ccc3nccc(-c4ccnnc4)c3c2)cc1NS(=O)(=O)c1ccc(F)cc1F [OMIPALISIB]
- Population Apoptotic (%) [1]: 65%
- Population Fragmented Nuclei (%) [1]: 13%
- Population Healthy Nuclei (%) [1]: 67%
- Population Hoechst High Intensity Objects (%) [1]: 4%
- Population Membrane Permeable-Phenotype (%) [1]: 6%
- Population Mitochondria Different-Phenotype (%) [1]: 3%
- Population Mitotic Cells (%) [1]: 34%
- Population Normal (%) [1]: 95%
- Population Pyknosed Nuclei (%) [1]: 18%
- Population Tubulin-Different-Phenotype (%) [1]: 9%
- Total Cell Count [1]: 135
- Population Apoptotic (%) [2]: 50%
- Population Fragmented Nuclei (%) [2]: 46%
- Population Healthy Nuclei (%) [2]: 42%
- Population Hoechst High Intensity Objects (%) [2]: 7%
- Population Membrane Permeable-Phenotype (%) [2]: 16%
- Population Mitochondria Different-Phenotype (%) [2]: 16%
- Population Mitotic Cells (%) [2]: 50%
- Population Normal (%) [2]: 92%
- Population Pyknosed Nuclei (%) [2]: 11%
- Population Tubulin-Different-Phenotype (%) [2]: 23%
- Total Cell Count [2]: 51
- Population Apoptotic (%) [3]: 58%
- Population Fragmented Nuclei (%) [3]: 28%
- Population Healthy Nuclei (%) [3]: 37%
- Population Hoechst High Intensity Objects (%) [3]: 6%
- Population Membrane Permeable-Phenotype (%) [3]: 14%
- Population Mitochondria Different-Phenotype (%) [3]: 15%
- Population Mitotic Cells (%) [3]: 41%
- Population Normal (%) [3]: 93%
- Population Pyknosed Nuclei (%) [3]: 33%
- Population Tubulin-Different-Phenotype (%) [3]: 15%
- Total Cell Count [3]: 150
- Population Apoptotic (%) [4]: 65%
- Population Fragmented Nuclei (%) [4]: 33%
- Population Healthy Nuclei (%) [4]: 27%
- Population Hoechst High Intensity Objects (%) [4]: 7%
- Population Membrane Permeable-Phenotype (%) [4]: 11%
- Population Mitochondria Different-Phenotype (%) [4]: 16%
- Population Mitotic Cells (%) [4]: 34%
- Population Normal (%) [4]: 92%
- Population Pyknosed Nuclei (%) [4]: 39%
- Population Tubulin-Different-Phenotype (%) [4]: 22%
- Total Cell Count [4]: 77
- Population Apoptotic (%) [5]: 62%
- Population Fragmented Nuclei (%) [5]: 19%
- Population Healthy Nuclei (%) [5]: 61%
- Population Hoechst High Intensity Objects (%) [5]: 9%
- Population Membrane Permeable-Phenotype (%) [5]: 5%
- Population Mitochondria Different-Phenotype (%) [5]: 4%
- Population Mitotic Cells (%) [5]: 37%
- Population Normal (%) [5]: 90%
- Population Pyknosed Nuclei (%) [5]: 18%
- Population Tubulin-Different-Phenotype (%) [5]: 14%
- Total Cell Count [5]: 135
- Population Apoptotic (%) [6]: 33%
- Population Fragmented Nuclei (%) [6]: 43%
- Population Healthy Nuclei (%) [6]: 40%
- Population Hoechst High Intensity Objects (%) [6]: 11%
- Population Membrane Permeable-Phenotype (%) [6]: 24%
- Population Mitochondria Different-Phenotype (%) [6]: 17%
- Population Mitotic Cells (%) [6]: 66%
- Population Normal (%) [6]: 88%
- Population Pyknosed Nuclei (%) [6]: 16%
- Population Tubulin-Different-Phenotype (%) [6]: 37%
- Total Cell Count [6]: 50
- Population Apoptotic (%) [7]: 70%
- Population Fragmented Nuclei (%) [7]: 36%
- Population Healthy Nuclei (%) [7]: 25%
- Population Membrane Permeable-Phenotype (%) [7]: 17%
- Population Mitochondria Different-Phenotype (%) [7]: 25%
- Population Mitotic Cells (%) [7]: 29%
- Population Pyknosed Nuclei (%) [7]: 38%
- Population Tubulin-Different-Phenotype (%) [7]: 17%
- Total Cell Count [7]: 170
- Population Apoptotic (%) [8]: 80%
- Population Fragmented Nuclei (%) [8]: 27%
- Population Healthy Nuclei (%) [8]: 22%
- Population Hoechst High Intensity Objects (%) [8]: 11%
- Population Membrane Permeable-Phenotype (%) [8]: 35%
- Population Mitochondria Different-Phenotype (%) [8]: 28%
- Population Mitotic Cells (%) [8]: 20%
- Population Normal (%) [8]: 88%
- Population Pyknosed Nuclei (%) [8]: 49%
- Population Tubulin-Different-Phenotype (%) [8]: 42%
- Total Cell Count [8]: 81
- Population Apoptotic (%) [9]: 59%
- Population Fragmented Nuclei (%) [9]: 23%
- Population Healthy Nuclei (%) [9]: 50%
- Population Hoechst High Intensity Objects (%) [9]: 12%
- Population Membrane Permeable-Phenotype (%) [9]: 7%
- Population Mitochondria Different-Phenotype (%) [9]: 6%
- Population Mitotic Cells (%) [9]: 40%
- Population Normal (%) [9]: 87%
- Population Pyknosed Nuclei (%) [9]: 26%
- Population Tubulin-Different-Phenotype (%) [9]: 16%
- Total Cell Count [9]: 142
- Population Apoptotic (%) [10]: 47%
- Population Fragmented Nuclei (%) [10]: 43%
- Population Healthy Nuclei (%) [10]: 32%
- Population Hoechst High Intensity Objects (%) [10]: 15%
- Population Membrane Permeable-Phenotype (%) [10]: 39%
- Population Mitochondria Different-Phenotype (%) [10]: 43%
- Population Mitotic Cells (%) [10]: 52%
- Population Normal (%) [10]: 84%
- Population Pyknosed Nuclei (%) [10]: 23%
- Population Tubulin-Different-Phenotype (%) [10]: 56%
- Total Cell Count [10]: 59
- Population Apoptotic (%) [11]: 83%
- Population Fragmented Nuclei (%) [11]: 37%
- Population Healthy Nuclei (%) [11]: 9%
- Population Hoechst High Intensity Objects (%) [11]: 15%
- Population Membrane Permeable-Phenotype (%) [11]: 46%
- Population Mitochondria Different-Phenotype (%) [11]: 46%
- Population Mitotic Cells (%) [11]: 16%
- Population Normal (%) [11]: 84%
- Population Pyknosed Nuclei (%) [11]: 52%
- Population Tubulin-Different-Phenotype (%) [11]: 61%
- Total Cell Count [11]: 181
- Population Apoptotic (%) [12]: 82%
- Population Fragmented Nuclei (%) [12]: 31%
- Population Healthy Nuclei (%) [12]: 19%
- Population Hoechst High Intensity Objects (%) [12]: 18%
- Population Membrane Permeable-Phenotype (%) [12]: 81%
- Population Mitochondria Different-Phenotype (%) [12]: 72%
- Population Mitotic Cells (%) [12]: 17%
- Population Normal (%) [12]: 81%
- Population Pyknosed Nuclei (%) [12]: 49%
- Population Tubulin-Different-Phenotype (%) [12]: 72%
- Total Cell Count [12]: 84
